The list is not random: actives were taken first. Their share in the collection is about 1.1%.
hK5 inh: inhibitors of human kallikrein 5; 0.59% of 210,000 active; inhibition, % at 5 µM; recombinant hK5, fluorogenic AMC substrate cleavage; Q9Y337; AID 873;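 active = inhibition of 40% or more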;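 note: 0% = enzyme controls without compound and 100% = no-enzyme blanks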
FXIIa inh: factor XIIa (human) inhibition. P00748. purified FXIIa, Boc-QGR-AMC fluorogenic substrate, 2 h. inhibition, % at 5 µM. 0.3% of 220,000 active. AID 800; in the data active = inhibition above about 40%;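 note: 0% = enzyme with no compound and 100% = blank without enzyme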
Furin inhibitor: inhibitors of human furin | 0.061% of 220,000 active | purified furin, fluorogenic substrate cleavage | P09958 | inhibition, % at 20 µM or 30 µM; in the data active = inhibition above about 25%
FXIa inh: factor XIa (human) inhibition | P03951 | purified FXIa, Boc-Glu-Ala-Arg-AMC fluorogenic substrate | inhibition, % at 5 µM | 0.14% of 220,000 active | AID 798;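 active = inhibition of at least 40%; inactive = inhibition below 40%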;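 note: fluorescence of freed AMC excited at 355 nm; 0% = enzyme without compound and 100% = no enzyme blank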
Thrombin inh: thrombin (human) inhibition; alpha-thrombin, Boc-VPR-AMC fluorogenic substrate cleavage; inhibition, % at 5 µM; 0.26% of 220,000 active; AID 1046;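 active = inhibition at or above 40%; inactive = inhibition below 40%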;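 note: 0% = enzyme with no compound and 100% = wells without enzyme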
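System: human alpha-thrombin protein; Compound dosing: one concentration per compound, 5 µM, with 0.2% DMSO; Timing: reaction at room temperature; Technique: AMC fluorescence, 355/460 nm; Controls: enzyme without compound as high, wells lacking enzyme as low.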
Numbers without * were called inactive.

`CC1(C)N=c2ccc([N+](=O)[O-])c(N)c2=[N+]1[O-]` gave hK5 inh 22, FXIIa inh 24, Furin inhibitor 10, FXIa inh 40* and Thrombin inh 20.
For Cc1ccc(NC(=O)CCC(=O)NNC(=O)NC2CCCCC2)c(C)c1 the results were hK5 inh -8, FXIIa inh 3, Furin inhibitor -11, FXIa inh -4 and Thrombin inh -1.
`Nc1c(C(=O)NCc2cccnc2)sc(=S)n1-c1ccccc1` gave hK5 inh 35, FXIIa inh 42*, Furin inhibitor -10, FXIa inh 15 and Thrombin inh 38.
For COCCNc1nnc(SCC(=O)NNC(=O)c2ccccc2)s1 the results were hK5 inh -8, FXIIa inh -9, Furin inhibitor -8, FXIa inh -3 and Thrombin inh -16.
Cc1ccccc1-n1cnc2cc(NCc3cccs3)ccc21 was read as hK5 inh 40*, FXIIa inh 19, Furin inhibitor -23, FXIa inh 12 and Thrombin inh 41*.
O=C(c1nc2ccccc2s1)N1CCN(c2ccccn2)CC1 was read as hK5 inh -18, FXIIa inh 0, Furin inhibitor -16, FXIa inh -14 and Thrombin inh 45*.
O=C(Nc1ccc(Br)cc1)c1cccc(S(=O)(=O)Nc2cnc3ccccc3c2)c1 was read as hK5 inh -6, FXIIa inh 15, Furin inhibitor -10, FXIa inh 7 and Thrombin inh 0.
For Cc1nn(C(C)C(=O)NCC2CCCO2)c(=O)c2cc3occc3n12 (stereo unspecified) the results were hK5 inh 43*, FXIIa inh 3, Furin inhibitor -19, FXIa inh 7 and Thrombin inh 11.
`Cc1cc(C)cc(N2CCCn3c2nc2c3c(=O)n(CC(=O)OCc3ccccc3)c(=O)n2C)c1` gave hK5 inh 5, FXIIa inh 16, Furin inhibitor -13, FXIa inh 1 and Thrombin inh 8.
`CN(NC1OC(=O)c2ccccc21)c1ccc(Cl)cc1[N+](=O)[O-]` (stereo unspecified) gave hK5 inh -6, FXIIa inh 5, Furin inhibitor -9, FXIa inh 4 and Thrombin inh -6.
O=C1CC(O)(C(F)F)Oc2ccc3ccccc3c21 (stereo unspecified) was read as hK5 inh -1, FXIIa inh 16, Furin inhibitor -29, FXIa inh -5 and Thrombin inh 3.
`CCOC(=O)CNC(=O)Nc1cccc(Cl)c1C` gave hK5 inh -23, FXIIa inh 10, Furin inhibitor 0, FXIa inh 0 and Thrombin inh 3.
N/C(=N\OC(=O)c1cccc(Cl)c1)c1cccnc1 was read as hK5 inh -1, FXIIa inh 13, Furin inhibitor -13, FXIa inh -2 and Thrombin inh 47*.
`CCCCOc1ccc(-c2ncc(Cl)cn2)cc1` gave hK5 inh 18, FXIIa inh 19, Furin inhibitor 28*, FXIa inh 7 and Thrombin inh 3.
`Cc1c(F)cccc1NC(=O)CCCCCC1NC(=O)NC1C` (stereo unspecified) gave hK5 inh -15, FXIIa inh 3, Furin inhibitor -17, FXIa inh -3 and Thrombin inh 0.
`COC(=O)c1c(NC(=O)CN2C(=O)NC3(CCc4ccccc4C3)C2=O)sc2c1CCCCC2` (stereo unspecified) gave hK5 inh -8, FXIIa inh 12, Furin inhibitor -6, FXIa inh 11 and Thrombin inh -1.
N#C/C(=C\c1ccc(Cl)cc1)c1n[nH]c(Cn2cncn2)n1 was read as hK5 inh -18, FXIIa inh 12, Furin inhibitor -15, FXIa inh -6 and Thrombin inh -5.
`COc1cc(S(=O)(=O)n2nc(C)cc2C)c(OC)cc1Cl` gave hK5 inh -3, FXIIa inh 14, Furin inhibitor 4, FXIa inh 5 and Thrombin inh 3.
For CNC(=O)c1ccccc1-c1cn(C)c2ccccc2c1=O the results were hK5 inh -6, FXIIa inh -2, Furin inhibitor -15, FXIa inh 1 and Thrombin inh -1.
For CC(C)(C)c1ccc(Cn2nnc3c(=O)[nH]c(C4CCN(C(=O)Cc5cccs5)CC4)nc32)cc1 the results were hK5 inh 118*, FXIIa inh 15, Furin inhibitor 2, FXIa inh 16 and Thrombin inh 9.
`COc1cc(CNc2ncn[nH]2)cc(Br)c1OC` gave hK5 inh 71*, FXIIa inh 9, Furin inhibitor -28, FXIa inh -3 and Thrombin inh 6.
CCN(CC)CCSc1nc(O)c(Cc2ccccc2)c(=O)n1-c1ccccc1 was read as hK5 inh -1, FXIIa inh 10, Furin inhibitor -13 and FXIa inh 6.
For CSc1c(CC(=O)NCCO)n(C)c2ccccc12 the results were hK5 inh 51*, FXIIa inh 18, Furin inhibitor 4, FXIa inh 3 and Thrombin inh 13.
COC(=O)c1nc(NC(=O)C(C)(C)C)n[nH]1 was read as hK5 inh 2, FXIIa inh 11, Furin inhibitor -15, FXIa inh -26 and Thrombin inh 56*.
Screening CC(=O)N1CCC(N(CCN2CCOCC2)C(=S)Nc2cccc(C)c2)CC1 returned hK5 inh -4, FXIIa inh 6, Furin inhibitor -14, FXIa inh 4 and Thrombin inh 1.
For O=C(CCC(=O)OCc1ccc(C(=O)Oc2ccc(Cl)cc2)cc1)Nc1ccccc1 the results were hK5 inh 52*, FXIIa inh 35, Furin inhibitor -15, FXIa inh 1 and Thrombin inh 12.
Screening Cc1cccc(NC2SC(=O)N(c3ccccc3)C2=O)c1 (stereo unspecified) returned hK5 inh 80*, FXIIa inh 18, Furin inhibitor -23, FXIa inh 9 and Thrombin inh 29.
COC(=O)CNC(=O)CNC(=O)Nc1ccccc1Cl was read as hK5 inh 41*, FXIIa inh 7, Furin inhibitor -12, FXIa inh -3 and Thrombin inh 6.
Screening C[C@]12CCC(O)CC1CCC1C2CC[C@]2(C)C(c3cc(C(F)(F)F)n[nH]3)CCC12 (stereo partly specified) returned hK5 inh 4, FXIIa inh 9, Furin inhibitor -4, FXIa inh 2 and Thrombin inh -1.
CCOC(=O)c1ccccc1Oc1c(F)c(F)nc(NCCO)c1F was read as hK5 inh 42*, FXIIa inh 19, Furin inhibitor -12, FXIa inh 5 and Thrombin inh 42*.

Bioassay records from PubChem BioAssay.
